PHOSPHO1 block = PHOSPHO1 (human) inhibition | Q8TCT1 | recombinant PHOSPHO1, absorbance phosphatase assay | inhibition, % at 13.3 µM | 290,000 compounds, 1.1% hits | AID 1565; in the data active = inhibition above about 60%
Target sequence (Q8TCT1 whole entry, looked up): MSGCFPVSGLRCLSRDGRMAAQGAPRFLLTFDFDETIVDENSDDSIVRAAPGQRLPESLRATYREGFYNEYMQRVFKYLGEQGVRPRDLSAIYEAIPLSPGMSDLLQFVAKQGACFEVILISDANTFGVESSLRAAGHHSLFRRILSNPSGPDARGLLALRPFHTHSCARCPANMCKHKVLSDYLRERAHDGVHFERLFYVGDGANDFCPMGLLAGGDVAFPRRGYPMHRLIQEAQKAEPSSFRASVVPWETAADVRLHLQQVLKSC
Tb hexokinase = T. brucei hexokinase 1 inhibition | recombinant TbHK1, G6PDH-coupled NADH A340 | inhibition, % at 10 µM | 220,000 compounds, 0.11% hits;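 active = inhibition of 50% or more in the single-dose primary screen; inactive = inhibition below 50%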
PfG6PD inh = PfG6PD (Plasmodium falciparum) enzyme inhibition; inhibition, % at 20 µM; 350,000 compounds, 0.78% hits; AID 504690; PfGluPho enzyme, NADPH resazurin-diaphorase fluorescence;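 active = inhibition reaching at least a set limit at 20 µM in the primary screen, cut at about 59% in these data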;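 note: 0% = DMSO wells with substrate and 100% = DMSO wells lacking glucose-6-phosphate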
PGE2 EP2 inh = inhibitors of human EP2 prostaglandin E2 receptor; inhibition, % at 25 µM; 260,000 compounds, 0.52% hits; C6 glioma cells expressing human EP2, cAMP TR-FRET; cells stimulated with saturating PGE2; AID 1422;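 active = percent inhibition above 40 after rounding to a whole number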;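 note: rat C6 glioma host cells with rolipram phosphodiesterase inhibitor present; the protocol text gives 20 µM as final concentration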
Target sequence (P43116 whole entry, looked up): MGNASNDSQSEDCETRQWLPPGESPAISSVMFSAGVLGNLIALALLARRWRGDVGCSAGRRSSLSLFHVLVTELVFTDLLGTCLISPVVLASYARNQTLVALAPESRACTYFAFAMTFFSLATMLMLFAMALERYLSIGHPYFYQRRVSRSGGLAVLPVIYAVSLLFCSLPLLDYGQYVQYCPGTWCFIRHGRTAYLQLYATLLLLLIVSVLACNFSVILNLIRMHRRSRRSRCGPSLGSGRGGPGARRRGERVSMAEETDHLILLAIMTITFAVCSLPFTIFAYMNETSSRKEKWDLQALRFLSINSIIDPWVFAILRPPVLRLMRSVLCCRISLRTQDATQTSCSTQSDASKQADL
HKDC1 inhibitor = inhibitors of human hexokinase HKDC1 | Q2TB90 | recombinant HKDC1, G6PDH/diaphorase resazurin coupled fluorescence | inhibition, % at 20 µM | 340,000 compounds, 0.16% hits | AID 493160;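 active = inhibition above about 35% when tested at 20 µM, limit read from the data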;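 note: plate controls were DMSO wells with enzyme for no effect and DMSO wells lacking enzyme for full effect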
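Test system: recombinant HKDC1 (HK5) hexokinase enzyme, produced in-house; Amount: enzyme 5 µg/mL final; Buffer or medium: Tris pH 8.0 buffer with MgCl2, Tween-20, BSA, BME; Reagent: glucose and ATP substrates; Doses: 20 µM test compound, 1% DMSO; Incubation: 90 min reaction incubation at room temperature, dark; Detection: resorufin fluorescence at 613 nm.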
EP2 mod = EP2 receptor (human) modulation; 260,000 compounds, 0.83% hits; EP2-expressing cells, cAMP HTRF FRET, PGE2 co-stimulation; P43116; AID 940; induction, % at 25 µM;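 active = compounds whose cAMP rise, as percent of the full-agonist control response, exceeds 60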;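 note: rat C6 glioma line stably carrying human EP2 under a CMV promoter; the protocol text gives 20 µM as final concentration; 100% = response of wells given 1 µM PGE2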
PfG6PD confirm = confirmation of Plasmodium falciparum G6PD inhibitors; inhibition, % at 20 µM; AID 504753; 2,400 compounds, 34% hits; shares compounds with PfG6PD inh; recombinant PfGluPho, NADPH-diaphorase-resazurin fluorescence;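 active = inhibition of at least 50% at 20 µM in any single replicate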;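 note: 0% = DMSO with substrate and 100% = DMSO lacking glucose-6-phosphate substrate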
Diaph ctr 10uM = counter-screen for P. falciparum G6PD inhibitors: diaphorase inhibitors, oxidizers; shares compounds with PfG6PD inh; diaphorase-coupled resazurin reduction, fluorescence, NADPH 10 uM; inhibition, % at 20 µM; 820 compounds, 39% hits; AID 504862;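 active = average inhibition reaching 50% or more with the compound at 20 µM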;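 note: resorufin red fluorescence formed as diaphorase reduces resazurin using NADPH; 0% = DMSO with enzyme and 100% = DMSO without enzyme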
Diaph ctr 30uM = counter-screen for P. falciparum G6PD inhibitors: diaphorase inhibitors, oxidizers; inhibition, % at 20 µM; Diaphorase/resazurin coupled assay, resorufin fluorescence, 30 uM NADPH; AID 504863; 820 compounds, 29% hits; shares compounds with PfG6PD inh;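 active = inhibition averaging 50% or more, tested at 20 µM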;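 note: 0% = DMSO with enzyme and 100% = DMSO wells lacking diaphorase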
Starred values were filed as active, the others as inactive; · = no result given. Only some compounds are listed: those with a hit (about 2.5% of all), similar ones and a draw of the others.

SMILES | PHOSPHO1 block | Tb hexokinase | PfG6PD inh | PGE2 EP2 inh | HKDC1 inhibitor | EP2 mod | PfG6PD confirm | others
CCc1cccc(NC(=O)CSc2nc(-c3ccco3)cc(C(F)(F)F)n2)c1 | · | · | · | 8 | · | -48 | ·
O=C(COc1ccc(CNC2(c3cccc(F)c3)CC2)cc1)N1CCCC1 | · | · | · | 8 | · | -35 | ·
O=C(CNCC1CCCO1)Nc1ccc(N2CCCCCC2)cc1 (stereo not given) | -10 | -1 | 0 | 8 | -4 | -25 | ·
COc1ccc(S(=O)(=O)N(C(=O)c2ccco2)c2cc3sc(=O)oc3c3ccccc23)cc1 | -10 | -2 | 52 | 4 | 26 | 18 | ·
CCOC(=O)C1=C(C)NC(=O)NC1c1ccc(OC(C)=O)cc1 (stereo not given) | · | · | · | 14 | · | -26 | ·
Cc1ccc(S(=O)(=O)C=CS(=O)(=O)c2ccc(C)cc2)cc1 | · | · | 113* | · | · | · | 93* | Diaph ctr 10uM=-3;Diaph ctr 30uM=-1
O=C(CCN1CCCC1=O)Nc1ccc(-c2cn3c4c(nnc3n2)CCCC4)cc1 | · | · | · | 8 | · | -9 | ·
COc1cccc(CSc2nnc(CSc3nc4nc(C)cc(C)n4n3)s2)c1 | -7 | -1 | 27 | 21 | 34 | -7 | ·
Cc1ccc(N2C(=O)c3ccccc3C2=O)cc1 | 23 | -5 | 4 | 9 | 0 | 10 | ·
Cc1ccc(-n2c(N)c(C(=O)N3CCN(C)CC3)sc2=S)cc1 | 38 | -28 | 79* | 14 | -15 | 16 | 70* | Diaph ctr 10uM=6;Diaph ctr 30uM=8
Cc1ccc(S(=O)(=O)SCCCSS(=O)(=O)c2ccc(C)cc2)cc1 | · | · | 123* | · | -3 | · | 81* | Diaph ctr 10uM=-34;Diaph ctr 30uM=-27
Cc1ccc2[nH]c(=O)c(CN(Cc3ccco3)C(c3nnnn3CC3CCCO3)C(C)C)cc2c1 (stereo not given) | · | · | · | 16 | · | 20 | ·
Cc1c(C(=O)N2CCc3c(nc(N4CCC(C)CC4)[nH]c3=O)C2)cnn1C | · | · | · | 9 | · | 14 | ·
COc1ccc(OCc2nnc3n2N=C(c2ccc(OC)cc2)CS3)cc1 | 26 | -20 | 14 | 11 | -2 | -3 | ·
O=C(c1ccco1)N(Cc1ccccc1)Cc1nc2sc3c(c2c(=O)[nH]1)CCCC3 | · | · | · | 7 | · | 5 | ·
Cc1ccc(NC(=O)c2snc3c(=O)[nH]cnc23)cc1 | · | · | · | 16 | · | -6 | ·
CCCOc1ccc(/C=N/Nc2cccc([N+](=O)[O-])c2)c(O)c1 | 16 | -7 | 11 | 7 | -8 | 1 | ·
Cc1ccc(S(=O)(=O)NC(=O)Nc2ccc(N(C)C)cc2)cc1 | 14 | · | 73* | · | 9 | · | 21
CC(C)Sc1nnc(NC(=O)c2ccc3c(c2)OCO3)s1 | 27 | · | 100* | · | -1 | · | 66* | Diaph ctr 10uM=59*;Diaph ctr 30uM=46
COc1cc(C(=O)Nc2ccc(Cl)c(C(F)(F)F)c2)cc(OC)c1OC | -7 | 25 | 14 | 13 | 21 | -79 | ·
COc1cc(NCc2ccccc2O)c2ncccc2c1 | 32 | -17 | 65* | 6 | 12 | -11 | 56* | Diaph ctr 10uM=-2;Diaph ctr 30uM=-7
CC(C)(C)C(=O)N1CCc2cc(C(O)CN3CCCC3)ccc21 (stereo not given) | · | · | · | 5 | · | -18 | ·
COc1ccccc1CC(=O)NCCc1nc(-c2cccnc2)n[nH]1 | · | · | · | 10 | · | -25 | ·
CCC(CC)c1nnc(NC(=O)Oc2ccccc2)s1 | 20 | 5 | -18 | 9 | 8 | 0 | ·
C[C@H](CO)N1C[C@H](C)[C@@H](CN(C)C(=O)Nc2ccc(C(F)(F)F)cc2)Oc2c(cccc2N(C)C)C1=O | · | · | 82* | · | -1 | · | 64* | Diaph ctr 10uM=54*;Diaph ctr 30uM=48
SMILES | PHOSPHO1 block | Tb hexokinase | PfG6PD inh | PGE2 EP2 inh | HKDC1 inhibitor | EP2 mod | PfG6PD confirm | others
O=C(CCl)N(O)c1ccc(C=Cc2ccccc2)cc1 | · | · | 62* | · | 0 | · | -6
COc1cccc(C(O)CN2CCC3(CC2)CC(O)c2cc(Cl)ccc2O3)c1 (stereo not given) | · | · | · | 15 | · | -80 | ·
O=c1[nH]c2cc3c(cc2cc1CN(Cc1ccccc1)Cc1nnnn1Cc1ccco1)OCCO3 | 29 | -1 | 76* | 17 | 21 | -1 | -6
CC(=O)c1ccc(NC(=O)C2Cc3ccccc3CN2C(=O)c2ccccc2)cc1 (stereo not given) | -21 | 3 | 68* | 5 | -7 | 4 | 37
COc1ccc(-c2cc(-c3nnc(-c4ccncc4)o3)c3ccccc3n2)cc1 | -12 | -4 | 15 | 14 | -7 | 19 | ·
CCCOc1ccc2oc(=O)c3c(c2c1)CCCN3C(=O)CN(C)Cc1ccccc1 | 6 | -16 | 78* | 10 | 2 | -50 | 39
O=S(=O)(Nc1ccc(Cl)c(Cl)c1)c1cccs1 | · | · | · | 10 | · | -6 | ·
O=C(CNC(=O)c1ccc(Br)cc1)NCC(=O)OCC(=O)c1ccc([N+](=O)[O-])cc1 | 1 | 10 | 67* | 5 | -10 | 31 | 57* | Diaph ctr 10uM=-5;Diaph ctr 30uM=-8
CCN(CC)CC(C)(C)C(=O)/C=C/c1ccc(/C=C/C(=O)C(C)(C)CN(CC)CC)cc1 | · | · | 64* | · | -3 | · | 45
COc1cccc(CNc2ccc3[nH]c(=O)[nH]c3c2)c1OCc1ccc(F)cc1 | 29 | · | 112* | · | 23 | · | 51* | Diaph ctr 10uM=-9;Diaph ctr 30uM=-1
Cc1cc(C(C)(C)C)cc(CNC2CCCCC2)c1O | · | · | · | 5 | · | -11 | ·
Cc1ccc(Nc2n[nH]c(=S)s2)cc1F | · | · | 72* | · | -2 | · | 23
CCOc1ccccc1-n1c(=S)sc2c(=O)n(-c3ccc(C)cc3)c(=S)[nH]c21 | 10 | -19 | 98* | 6 | -1 | -1 | 78* | Diaph ctr 10uM=56*;Diaph ctr 30uM=51*
O=C(Nc1scc(-c2ccccc2)c1C(=O)O)c1ccccc1F | 36 | · | 32 | · | -2 | · | ·
COc1ccc(-c2ccc(=O)n(CC3CCN(C(=O)c4cccc(F)c4)CC3)n2)cc1 | · | · | · | · | · | -28 | ·
COc1ccc(C(=O)OCC2CC(c3ccccc3)=NO2)cc1OC (stereo not given) | 27 | -5 | -5 | 6 | -3 | -3 | ·
COc1ccc(CN(C)S(=O)(=O)c2nnc(NC(=O)c3cccc(C)c3)s2)cc1OC | 5 | · | 80* | · | 6 | · | 64* | Diaph ctr 10uM=64*;Diaph ctr 30uM=40
CC1CCc2c(nc3sc4c(c3c2N)CCCC4)C1 (stereo not given) | -6 | 2 | 95* | 9 | -6 | -77 | 57* | Diaph ctr 10uM=51*;Diaph ctr 30uM=41
COc1ccccc1C1(O)CCN(Cc2ccc3cccc(OC)c3n2)CC1 | · | · | · | 7 | · | -10 | ·
Cc1ccc(Nc2nnc(-c3ccc4c(c3)OCO4)o2)c(C)c1 | 16 | -3 | 70* | 9 | 1 | -11 | 39
COc1ccc2cc(CN(Cc3ccco3)C(=S)NCC3CCCO3)c(=O)[nH]c2c1 (stereo not given) | 1 | -23 | 67* | 10 | -5 | -12 | 14
O=C(Nc1nnc(CSCc2ccccc2F)s1)c1cccc([N+](=O)[O-])c1 | -24 | 0 | 61* | 5 | -1 | -33 | 43
CC(=O)C(Sc1nn(C)c(=S)s1)C(=O)Nc1ccccc1 (stereo not given) | 98* | -23 | 61* | 7 | 5 | 4 | -32
Cc1ccc2nc(SCC(=O)NC3CCCc4ccccc43)[nH]c2c1 (stereo not given) | -9 | 2 | 75* | 5 | -4 | -9 | 59* | Diaph ctr 10uM=64*;Diaph ctr 30uM=42
